Tests used:
[1] = Drug excretion in healthy human urine assessed as unchanged drug at 37.5 mg, po administered as single dose coadministered with 100 mg of ritonavir by high-pressure liquid chromatography-tandem mass spectrometry/mass spectrometry method; format: ADME, organism-based; details: read-out: Drug uptake
How it was run: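 Ritonavir 100 mg was given 10 h before and with one oral dose of BILR 355 in PEG solution. Urine was collected by weight as predose blank, then 0-6, 6-24 and 24-72 h, stored at −20°C and assayed by LC-MS/MS. fe = unchanged drug excreted (Ae) as a percentage of dose. Line 50: high-fat breakfast 30 min before dosing.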

[2] = Drug excretion in healthy human urine assessed as unchanged drug at 25 mg, po administered as single dose by high-pressure liquid chromatography-tandem mass spectrometry/mass spectrometry method; format: ADME, organism-based; details: read-out: Drug uptake
How it was run: (§1)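 Urine was collected by weight after one oral dose of BILR 355 in PEG solution in fasted healthy males. Intervals were predose blank, 0-6, 6-24 and 24-72 h, with the bladder voided before each. Aliquots were stored at −20°C and assayed by LC-MS/MS. fe = amount of unchanged drug excreted (Ae) as a percentage of the administered dose.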

[3] = Apparent volume of distribution at steady state in healthy human at 5 mg, po administered as single dose; format: ADME, organism-based; details: in vivo, read-out: Vss/F
How it was run: (§2)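 Single fasting oral dose of BILR 355 in PEG solution with 200 ml tap water, given to healthy males. Standard breakfast came 60-90 min after the dose. EDTA plasma was sampled predose to 144 h, stored below −18°C and assayed by LC-MS/MS after protein precipitation. Noncompartmental analysis gave Vz/F. Vss/F = CL/F·(MRTp.o. − 1/Ka), with Ka from compartmental modelling.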

[4] = test system: Homo sapiens; assay: Toxicity in healthy human assessed as occurrence of migraine at 5 mg, po administered as single dose relative to control; format: organism-based; details: in vivo
[5] = test system: Homo sapiens; assay: Toxicity in healthy human assessed as occurrence of headache at 25 mg, po administered as single dose relative to control; format: organism-based; details: in vivo
[6] = Mean residence time in healthy human at 12.5 mg, po administered as single dose coadministered with 100 mg of ritonavir; format: ADME, organism-based; details: in vivo
[7] = test system: Homo sapiens; assay: Toxicity in healthy human assessed as occurrence of palpitations at 75 mg, po administered as single dose relative to control; format: organism-based; details: in vivo
[8] = test system: Homo sapiens; assay: Toxicity in healthy human assessed as occurrence of increase in alanine aminotransferase level at 50 mg, po administered as single dose relative to control; format: organism-based; details: in vivo
[9] = test system: Homo sapiens; assay: Toxicity in healthy human assessed as occurrence of constipation at 25 mg, po administered as single dose relative to control; format: organism-based; details: in vivo
[10] = Apparent volume of distribution in terminal phase in healthy human at 50 mg, po administered as single dose coadministered with 100 mg of ritonavir; format: ADME, organism-based; details: in vivo, read-out: Vz/F
How it was run: (§3)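 Healthy male volunteers, fasted overnight, got one oral dose of BILR 355 in PEG solution with 200 ml water. Ritonavir 100 mg was given 10 h before and again with the dose. Plasma was sampled (EDTA) from predose to 144 h and assayed by validated LC-MS/MS. Cmax and Vz/F came from noncompartmental analysis. Vss/F = CL/F·(MRTp.o. − 1/Ka), with Ka from compartmental modelling.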

[11] = test system: Homo sapiens; assay: Toxicity in healthy human assessed as occurrence of aphthous stomatitis at 50 mg, po administered as single dose coadministered with 100 mg of ritonavir; format: organism-based; details: in vivo
[12] = test system: Homo sapiens; assay: Toxicity in healthy human assessed as occurrence of nausea at 25 mg, po administered as single dose relative to control; format: organism-based; details: in vivo
[13] = Apparent volume of distribution in terminal phase in healthy human at 25 mg, po administered as single dose; format: ADME, organism-based; details: in vivo, read-out: Vz/F; how it was run: as §2
[14] = AUC (0 to last) in healthy human at 75 mg, po administered as single dose; format: ADME, organism-based; set-up: dose 75 mg, time 0 - last, route oral; details: plasma
How it was run: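 Healthy male volunteers, six active plus two placebo per dose group, single oral dose in PEG solution with 200 ml water after overnight fast; breakfast 60 to 90 min post-dose. EDTA plasma sampled predose to 144 h. Assayed by validated LC-MS/MS after protein precipitation. Noncompartmental analysis, AUC by linear up/log down trapezoidal rule; Vss = CL/F·(MRTp.o. − 1/Ka).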

[15] = Apparent volume of distribution in terminal phase in healthy human at 12.5 mg, po administered as single dose coadministered with 100 mg of ritonavir; format: ADME, organism-based; details: in vivo, read-out: Vz/F; how it was run: as §3
[16] = Apparent volume of distribution in terminal phase in healthy human at 62.5 mg, po administered as single dose coadministered with 100 mg of ritonavir; format: ADME, organism-based; details: in vivo, read-out: Vz/F; how it was run: as §3
[17] = test system: Homo sapiens; assay: Toxicity in healthy human assessed as occurrence of fatigue at 5 mg, po administered as single dose relative to control; format: organism-based; details: in vivo
[18] = Apparent oral clearance in healthy human at 12.5 mg, po administered as single dose coadministered with 100 mg of ritonavir; format: ADME, organism-based; details: in vivo
How it was run: (§4)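 Healthy male volunteers, fasted. Ritonavir 100 mg given 10 h before and again together with single oral BILR 355 in PEG solution. EDTA plasma sampled predose to 144 h. LC-MS/MS assay after protein precipitation. Noncompartmental analysis, AUC by linear up/log down trapezoidal rule; Vss = CL/F·(MRTp.o. − 1/Ka).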

[19] = test system: Homo sapiens; assay: Ratio of half life in human at 75 mg, po in presence of 100 mg of ritonavir to half life in human at 75 mg, po; format: ADME, organism-based; details: in vivo
[20] = Renal clearance in healthy human at 5 mg, po administered as single dose by high-pressure liquid chromatography-tandem mass spectrometry/mass spectrometry method; format: ADME, organism-based, Kidney; details: in vivo, read-out: CL_renal (converted)
[21] = test system: Homo sapiens; assay: Toxicity in healthy human assessed as occurrence of maculopapular rash at 75 mg, po administered as single dose relative to control; format: organism-based; details: in vivo
[22] = test system: Homo sapiens; assay: Ratio of half life in human at 50 mg, po in presence of 100 mg of ritonavir to half life in human at 50 mg, po; format: ADME, organism-based; details: in vivo
[23] = Apparent volume of distribution at steady state in healthy human at 75 mg, po administered as single dose; format: ADME, organism-based; details: in vivo, read-out: Vss/F; how it was run: as §2
[24] = Apparent volume of distribution at steady state in high fat fed healthy human at 50 mg, po administered as single dose coadministered with 100 mg of ritonavir; format: ADME, organism-based; details: in vivo, read-out: Vss/F
How it was run: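 Fed cohort: healthy males ate an FDA-recipe high-fat breakfast (about 150/250/500-600 cal from protein/carbohydrate/fat) 30 min before a 50 mg oral dose of BILR 355 in PEG solution. Ritonavir 100 mg was given 10 h before and with the dose. Plasma was sampled over 144 h and assayed by LC-MS/MS. Noncompartmental analysis gave Cmax and Vz/F. Vss/F = CL/F·(MRTp.o. − 1/Ka).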

[25] = test system: Homo sapiens; assay: Toxicity in healthy human assessed as occurrence of migraine at 50 mg, po administered as single dose relative to control; format: organism-based; details: in vivo
[26] = Cmax in healthy human at 12.5 mg, po administered as single dose coadministered with 100 mg of ritonavir by high-pressure liquid chromatography-tandem mass spectrometry/mass spectrometry method; format: ADME, organism-based; set-up: dose 12.5 mg, route oral; details: in vivo; how it was run: as §3
[27] = Apparent oral clearance in healthy human at 87.5 mg, po administered as single dose coadministered with 100 mg of ritonavir; format: ADME, organism-based; details: in vivo; how it was run: as §4
[28] = Drug excretion in healthy human urine assessed as unchanged drug at 75 mg, po administered as single dose by high-pressure liquid chromatography-tandem mass spectrometry/mass spectrometry method; format: ADME, organism-based; details: read-out: Drug uptake; how it was run: as §1

dose excreted [1]: 4.58% | dose excreted [2]: 0.405% | Vd/F [3]: 1020 L | MRT [6]: 24.8 h | Vd/F [10]: 129 L | Vd/F [13]: 1040 L | AUC(0-t) [14]: 763 ng·h/mL | Vd/F [15]: 149 L | Vd/F [16]: 118 L | CL/F [18]: 112 mL/min | Ratio [19]: 5.4 | CL renal [20]: 4.52 mL/min | Ratio [22]: 4.6 | Vd/F [23]: 608 L | Vd/F [24]: 81.4 L | Cmax [26]: 74.1 ng/mL | CL/F [27]: 138 mL/min | dose excreted [28]: 0.602%
Structure (SMILES): CCN1c2ncc(CCOc3cc[n+]([O-])c4ccccc34)cc2C(=O)N(C)c2cccnc21 [BILR 355]
Activity [4]: 0% | Activity [5]: 16.7% | Activity [7]: 16.7% | Activity [8]: 0% | Activity [9]: 16.7% | Activity [11]: 0% | Activity [12]: 0% | Activity [17]: 0% | Activity [21]: 0% | Activity [25]: 0%

From ChEMBL document CHEMBL1629563, “Pharmacokinetic and safety evaluation of BILR 355, a second-generation nonnucleoside reverse transcriptase inhibitor, in healthy volunteers” (Antimicrob Agents Chemother, 2008)
